Hits are enriched below; roughly 3.6% of the tested compounds scored in any of these assays.
MITF act: activators of MITF-driven TRPM1 promoter reporter, primary screen, cell-based, SK-MEL-5, luciferase, single point; SK-MEL-5 TRPM1-promoter luciferase, 24 h; % of positive control, neutral wells = 0; activation, % at 12.5 µM; hit rate 0.75% among 300,000;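 active = mean activation of at least 80% with every replicate also reaching 80%; inconclusive = mean reaches 80% but some replicate falls short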;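 note: 0% = neutral control wells and 100% = parthenolide positive control wells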
SR-BI DiI inh: inhibitors of SR-BI mediated HDL lipid uptake, primary screen, ldlA[mSR-BI] cells, fluorescence, single point; inhibition, % at 12.5 µM; hit rate 0.96% among 320,000; Scavenger receptor class B member 1 (Mus musculus), Q61009; ldlA[mSR-BI] CHO cells, DiI-HDL uptake fluorescence, 3 h; AID 488896, 2010;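 active = mean replicate inhibition of at least 70% and a set share of replicates each scoring 70 or more; inconclusive = meets just one of the two criteria; inactive = fails both criteria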;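 note: 0% = median of neutral control wells and 100% = median of positive control wells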
Target sequence (Q61009 whole entry, looked up): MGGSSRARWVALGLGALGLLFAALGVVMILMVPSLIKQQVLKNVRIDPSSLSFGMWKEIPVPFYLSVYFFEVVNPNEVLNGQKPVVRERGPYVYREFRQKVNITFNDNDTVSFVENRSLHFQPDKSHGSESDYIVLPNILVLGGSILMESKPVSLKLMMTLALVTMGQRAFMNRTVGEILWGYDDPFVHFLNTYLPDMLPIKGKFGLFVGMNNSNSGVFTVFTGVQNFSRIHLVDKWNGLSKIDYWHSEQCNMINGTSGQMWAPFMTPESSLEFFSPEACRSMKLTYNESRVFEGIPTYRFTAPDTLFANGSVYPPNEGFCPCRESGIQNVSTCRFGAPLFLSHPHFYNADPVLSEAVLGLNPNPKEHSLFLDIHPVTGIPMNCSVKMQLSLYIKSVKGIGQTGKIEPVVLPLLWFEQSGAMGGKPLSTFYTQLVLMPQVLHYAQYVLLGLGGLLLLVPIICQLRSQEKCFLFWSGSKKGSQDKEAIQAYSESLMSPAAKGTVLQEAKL
Wnt act: Wnt/beta-catenin pathway activators, primary screen, cell-based, plate reader, single point; Wnt/beta-catenin reporter cell assay, activator; activation, % at 9.35 µM; hit rate 1.2% among 300,000; AID 743398, 2014; in the data active = activation above about 30%, passing the limit was not always enough; inconclusive = no clear call, values can overlap the other calls;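 note: 0% = neutral control wells and 100% = positive control wells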
HSF1 activator: HSF-1 activators, primary screen, NIH3T3-HGL cells, MG132 stress, luminescence, single point. NIH3T3-HGL HSF-1 luciferase reporter, 8 h; 100% = twice DMSO control signal. activation, % at 9 µM. hit rate 1.7% among 300,000;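 active = mean replicate activation of at least 50% with a set share of replicates each reaching 50%; inconclusive = only one of those two conditions met; inactive = mean below 50% and too few replicates reaching it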;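 note: 0% = median of the neutral control wells and 100% = twice that signal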
SR-BI uptake up: activators of SR-BI mediated DiI-HDL uptake, primary screen, ldlA[mSR-BI] CHO cells, DiI fluorescence; 3 h; 100 = double the neutral-control signal; activation, % at 12.5 µM; hit rate 0.096% among 320,000;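 active = mean replicate activation of at least 60% and every replicate at or above 60%; inconclusive = mean or all-replicate condition met, but not both; inactive = mean below 60% and not all replicates reaching 60%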;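 note: 0% = median plate neutral-control signal and 100% = twice that signal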
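Test system: SR-BI-overexpressing, LDLR-lacking CHO cells. Measured by: DiI fluorescence, bottom read. Medium: Ham's F12 with 0.5% BSA, HEPES 25 mM, pH 7.4. Timing: 3 h uptake period with compound, 37 °C.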
An asterisk follows results filed as active; ? = inconclusive; / = not tested or not shown.

SMILES	MITF act	SR-BI DiI inh	Wnt act	HSF1 activator	SR-BI uptake up
CCOC(=O)c1cc(/C(C)=N/OC(=O)c2ccc(Cl)cc2)on1	/	/	4.4	/	/
Cc1ccc(N/C=C(/C#N)c2ccsc2)cc1C	46.8	56.3	/	100.9*	-56.3
Cc1nc2cc(NC(=O)c3ccc(Br)s3)ccc2s1	5.6	13.1	-3.1	55.7*	-13.1
COC(=O)[C@H](Cc1ccccc1)NC(=O)NCc1ccc(C)cc1	/	/	51.2*	0.9	/
CSc1ccc(C2NC(=O)c3ccccc3N2)cc1 (configuration not stated)	/	0.6	23.1	68.6*	-0.6
Nc1nc(-c2nc3ccccc3[nH]2)cs1	/	15.8	56.1*	?	-15.8
CCCOC(=O)c1ccc(Oc2cn[nH]c2-c2ccc(O)cc2O)cc1	-2.1	/	0.7	51.9*	/
CCC(=O)Nc1ccc(-c2ccc(NC(=O)CC)c(OC)c2)cc1OC	4.3	82.9*	-0.5	2.5	-82.9
CCN(CC)S(=O)(=O)c1cc([N+](=O)[O-])ccc1NNC(=O)Nc1ccccc1OC	1.4	50.1	-3.9	71.0*	-50.1
O=C(C#Cc1ccccc1)Nc1cccc(F)c1	/	9.8	-4.5	81.6*	-9.8
CCOc1c2ccoc2nc2c(OC)c(OC)ccc12	/	35.2	-0.4	27.2	-35.2
CN(C)C(=O)c1ccc(-c2cc3onc(-c4ccccc4)c3c(=O)n2C)cc1	69.0	6.7	40.7*	/	-6.7
Cc1cc(NC(=O)CSc2nc3c(sc4ccccc43)c(=O)n2CCCN2CCOCC2)n[nH]1	/	-20.3	-13.5	64.1*	20.3
[O-][n+]1ccccc1/C=C/c1ccccc1	7.8	3.9	0.0	1.9	-3.9
CC1CCc2nc(/C(C#N)=C/c3ccncc3)sc2C1 (configuration not stated)	47.6	25.4	/	97.5*	-25.4
CC(=O)C1=CCC(c2ccc(Cl)cc2)N(S(=O)(=O)c2ccccc2C)C1 (configuration not stated)	/	/	-0.8	/	/
Nn1c(SCc2ccccc2F)nnc1-c1cccnc1	/	/	51.8*	26.1	/
CCC(=O)Nc1ccc(C(=O)Cn2ncc(Cl)c(Cl)c2=O)cc1	-65.8	/	-20.6	56.8*	/
CC(C)CC1C(C#N)=C(N)Oc2n[nH]c(-c3ccccc3)c21 (configuration not stated)	1.5	7.0	32.2*	-0.2	-7.0
CCNC(=O)C1(C)CCCN(C(=O)c2sc(-c3ccccc3)nc2C)C1 (configuration not stated)	/	/	-2.9	/	/
CCOc1ccccc1NC(=O)c1cc(Cl)ccc1NC(=O)c1ccco1	-1.5	80.8*	/	-15.6	-80.8
CCOC(CNC(=O)c1cc2c(=O)n(CC)c3ccccc3c2s1)OCC	-1.2	82.0*	5.8	-14.3	-82.0
Cc1cc(C)c(C)c(S(=O)(=O)NCc2ccco2)c1C	/	/	/	78.4*	/
O=C(Nc1ccc(Cl)cc1)Nc1ccc(N2CCCC2)c(S(=O)(=O)Nc2ccccc2Cl)c1	-69.9	101.8*	-16.1	7.5	-101.7
CC[C@@]1(O)C(=O)OCc2c1cc1n(c2=O)Cc2cc3c(CN(C)C)c(O)ccc3nc2-1	-78.4	3.7	5.1	-0.2	-3.7
SMILES	MITF act	SR-BI DiI inh	Wnt act	HSF1 activator	SR-BI uptake up
Oc1cccc(C=NNc2ccccn2)c1	13.7	-1.8	0.2	/	1.8
COc1cc(Cn2c3ccc(NC(=O)CCc4ccc(O)cc4)cc3c(=O)n2C)ccc1F	/	/	-1.4	/	/
CSc1ccc(CNC(=O)C2(C)CCN2C(C)C)cc1 (configuration not stated)	/	/	-3.5	/	/
COc1cc(-c2cc(C(=O)Nc3ccc(S(N)(=O)=O)cc3)c3ccccc3n2)cc(OC)c1OC	-7.7	/	-4.3	8.8	/
CCOC(=O)N(C)[C@H]1C[C@H]2c3cc(-c4ccccc4C)ccc3CCN2C[C@H]1[C@H](C)O	/	/	-11.5	/	/
Cc1cccc(NC(=O)CSc2nnc(NC(=O)CN3CCCCC3)s2)c1	/	/	1.9	-8.6	/
CCOC(=O)Cc1csc(NC(=O)c2sc3nc4c(C)cc(C)cc4cc3c2N)n1	36.8	80.2*	/	-1.3	-80.2
O=C1C=C(c2ccccc2)C(=O)N1Nc1ccccc1	-55.8	-24.3	/	41.1	24.3
CCOc1ccc(/C=N/NC(=S)NC2CC3CC2C2C=CCC32)cc1 (configuration not stated)	/	-4.1	3.9	25.6	4.1
O=C(CSC1=NCCS1)Nc1nc2ccccc2s1	41.2	10.1	20.4	56.3*	-10.1
CCOc1cc(C2NN=C(c3ccccc3)S2)ccc1OCc1ccc(F)cc1 (configuration not stated)	43.5	57.6	/	56.4*	-57.6
CC(=O)N1CCN(C2c3cccc4cccc(c34)C2NS(=O)(=O)c2ccccc2)CC1 (configuration not stated)	-2.0	-8.1	/	22.1	8.1
COC(=O)c1cc2c(c3c4cc(F)ccc4n(S(=O)(=O)c4ccc(OC)cc4)c13)C(=O)N(Cc1ccccc1OC)C2	/	/	-5.5	/	/
COc1ccc(/C=N/Nc2nncc3ccccc23)cc1	1.0	4.4	/	49.5	-4.4
O=C(OCc1ccccc1)N1Cc2ccnnc2CC1c1ccccc1Br (configuration not stated)	/	/	-0.5	/	/
COc1ccccc1CC(=O)N1CCN(c2ccccc2F)CC1	/	-21.3	-0.2	-4.2	21.3
O=C(c1ccco1)N1CCN(S(=O)(=O)Cc2ccc(Cl)cc2)CC1	3.5	-8.6	41.5*	-1.8	8.6
O=C1NC[C@H](CCCCN2CCN(CC3CCCCC3)C(=O)C2=O)N(CCc2ccccc2)C1=O	/	/	-1.3	/	/
Nc1ccccc1N=Cc1ccc(-c2cccc(Cl)c2)o1	46.4	25.4	13.6	54.5*	-25.4
Cc1ccc(Nc2ncnc(-n3cccc3)n2)cc1Cl	40.8	18.1	52.9*	29.0	-18.2
O=C(Nc1ccc(OCc2ccccc2)cc1)c1cccs1	/	7.3	17.3	40.3	-7.3
Cc1ccc(C)c2[nH]c(=O)c(CN(CC3CCCO3)S(=O)(=O)c3ccc4c(c3)OCCO4)cc12 (configuration not stated)	-2.5	/	/	14.3	/
COc1ccc2c(=O)c(-c3ccc(OC)c(OC)c3)coc2c1	95.0*	26.4	1.4	34.3	-26.4
O=C(Nc1cccc(Cl)c1)c1ccc2c(c1)OCCO2	71.2	-5.1	-1.5	32.0	5.1
